# Assay results: ChEMBL document CHEMBL1122708, “Preparation and antibacterial activities of new 1,2,3-diazaborine derivatives and analogues” (1984)
# Columns and labels:
# Klebsiella aerogenes = experiment: Minimum inhibitory concentration of compound against Enterobacter aerogenes delta 220; format: functional
# Escherichia coli [1] = experiment: Antibacterial activity againist Escherichia coli 120 infected NMRI mice after peroral administration; format: functional; details: po
# Summary of the method: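 ED50 in NMRI mice infected intraperitoneally with E. coli 120; compound given orally immediately and 5 h after infection.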
# Neisseria gonorrhoeae [2] = experiment: Minimum inhibitory concentration of compound against Neisseria gonorrhoeae W2; format: functional
# Summary of the method: (§1)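 Agar dilution on Kellogg agar, 10⁶ colony forming units, incubated 20 h at 36 °C in 5% CO₂; MIC is the lowest concentration giving no visible growth.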
# Salmonella typhimurium = experiment: Minimum inhibitory concentration of compound against Salmonella Typhimurium delta 119; format: functional, Salmonella enterica subsp. enterica serovar Typhimurium; details: Salmonella enterica
# Proteus mirabilis = experiment: Minimum inhibitory concentration against Proteus mirabilis delta 89; format: functional
# Klebsiella pneumoniae = experiment: Minimum inhibitory concentration of compound against Klebsiella pneumoniae delta 217; format: functional
# Escherichia coli [3] = experiment: Minimum inhibitory concentration of compound against Escherichia coli delta 120; format: functional
# Neisseria gonorrhoeae [4] = experiment: Minimum inhibitory concentration of compound against Neisseria gonorrhoeae AS 7720; format: functional; summary of the method: as §1
Compound,MIC (Klebsiella aerogenes) [µg/mL],ED50 (Escherichia coli [1]) [mg/kg],MIC (Neisseria gonorrhoeae [2]) [µg/mL],MIC (Salmonella typhimurium) [µg/mL],MIC (Proteus mirabilis) [µg/mL],MIC (Klebsiella pneumoniae) [µg/mL],MIC (Escherichia coli [3]) [µg/mL],MIC (Neisseria gonorrhoeae [4]) [µg/mL]
Cc1ccc(S(=O)(=O)N2N=Cc3ccccc3B2O)cc1,> 50,~25,8,6.25,12.5,3.12,25,2
Cc1ccc(S(=O)(=O)N2N=Cc3c(Cl)cc(N(C)C)cc3B2O)cc1,–,> 300,–,> 50,–,–,> 50,–
CS(=O)(=O)N1N=Cc2ccccc2B1O,–,–,–,> 50,–,–,> 50,–
Cc1cc(C)c(S(=O)(=O)N2N=Cc3c(F)cccc3B2O)c(C)c1,> 50,> 100,–,> 50,10,50,> 50,–
O=S(=O)(c1cc(Cl)c(Cl)cc1Cl)N1N=Cc2oc(Br)cc2B1O,> 50,> 300,2,50,6.25,50,> 50,0.5
Cc1ccc(S(=O)(=O)N2N=Cc3ccc(O)cc3B2O)cc1,–,~300,–,> 50,–,–,> 50,–
O=S(=O)(c1cc(Cl)c(Cl)cc1Cl)N1N=Cc2cc(Br)ccc2B1O,> 50,> 300,8,> 50,6.25,50,> 50,1
Cc1ccc(S(=O)(=O)N2N=Cc3ccc(F)cc3B2O)cc1,–,~250,–,> 50,–,–,> 50,–
Cc1ccc(S(=O)(=O)N2N=Cc3oc(C)cc3B2O)cc1,25,~10,8,3.12,3.12,1.56,12.5,1
Cc1ccc(S(=O)(=O)N2N=Cc3oc(Br)cc3B2O)cc1,25,~30,8,3.12,3.12,3.12,12.5,2
Cc1ccc(S(=O)(=O)N2N=Cc3cc(Br)ccc3B2O)cc1,> 50,~40,2,6.25,1.56,6.25,25,1
CCS(=O)(=O)N1N=Cc2sc(Br)cc2B1O,12.5,–,2,3.12,6.25,3.12,12.5,2
Cc1ccc(S(=O)(=O)N2N=Cc3cc(C)ccc3B2O)cc1,50,~15,8,3.12,3.12,1.56,12.5,1
Cc1cc2c(s1)C=NN(S(=O)(=O)c1ccccc1Cl)B2O,12.5,49,0.5,1.56,1.56,1.56,12.5,0.5
O=[N+]([O-])c1ccc(S(=O)(=O)N2N=Cc3c(F)cccc3B2O)cc1,–,~100,–,50,–,–,> 50,–
Cc1ccc2c(c1)C=NN(S(=O)(=O)N(C)C)B2O,> 50,–,8,12.5,6.25,6.25,> 50,8
CCCS(=O)(=O)N1N=Cc2sc(C)cc2B1O,3.12,4.5,1,0.78,0.78,0.39,1.56,1
CC1=NN(S(=O)(=O)c2ccc(C)cc2)B(O)c2ccccc21,–,~100,–,> 50,–,–,> 50,–
O=S(=O)(c1ccccc1Cl)N1N=Cc2sc(Br)cc2B1O,25,39,1,3.12,0.78,1.56,25,0.5
Cc1ccc(S(=O)(=O)N2N=Cc3c(ccn3C)B2O)cc1,–,> 300,–,> 50,–,–,> 50,–
CCCS(=O)(=O)N1N=Cc2sccc2B1O,25,28,8,3.12,25,1.56,6.25,8
Nc1ccc(S(=O)(=O)N2N=Cc3c(F)cccc3B2O)cc1,50,65,8,10,6.25,10,25,8
O=[N+]([O-])c1ccc(S(=O)(=O)N2N=Cc3cc(Br)ccc3B2O)cc1,> 50,~25,8,3.12,3.12,0.78,6.25,1
Cc1ccc(S(=O)(=O)N2N=Cc3cc(Cl)c(Cl)cc3B2O)cc1,–,> 100,–,> 50,–,–,> 50,–

Compound,MIC (Klebsiella aerogenes) [µg/mL],ED50 (Escherichia coli [1]) [mg/kg],MIC (Neisseria gonorrhoeae [2]) [µg/mL],MIC (Salmonella typhimurium) [µg/mL],MIC (Proteus mirabilis) [µg/mL],MIC (Klebsiella pneumoniae) [µg/mL],MIC (Escherichia coli [3]) [µg/mL],MIC (Neisseria gonorrhoeae [4]) [µg/mL]
Cc1ccc(S(=O)(=O)N2N=C(c3ccccc3)c3ccccc3B2O)cc1,–,> 300,–,> 50,–,–,> 50,–
Cc1ccc(S(=O)(=O)N2N=Cc3ccc(C(=O)O)cc3B2O)cc1,–,–,–,> 50,–,–,> 50,–
Cc1ccc(S(=O)(=O)N2N=Cc3c(Cl)cc(Cl)cc3B2O)cc1,–,> 100,–,> 50,–,–,> 50,–
Cc1ccc(S(=O)(=O)N2N=Cc3c(C)ccc(C)c3B2O)cc1,> 50,> 600,–,> 50,> 50,> 50,> 50,–
CCc1cc2c(s1)B(O)N(S(=O)(=O)c1ccccc1Cl)N=C2,25,24,1,2.5,1.56,1.25,10,0.5
O=S(=O)(c1cc(Cl)c(Cl)cc1Cl)N1N=Cc2c(F)cccc2B1O,> 50,> 300,–,> 50,25,> 50,> 50,–
CCc1cc2c(s1)B(O)N(S(=O)(=O)c1ccc(C)cc1)N=C2,25,9,0.5,1.56,1.25,1.25,6.25,0.25
Cc1ccc(S(=O)(=O)N2N=Cc3c(ccn3Cc3ccccc3)B2O)cc1,> 50,> 600,–,> 50,50,50,> 50,–
Cc1ccc(S(=O)(=O)N2N=Cc3c(C)cccc3B2O)cc1,> 50,> 100,8,50,5,10,> 50,2
CC(=O)Nc1ccc(S(=O)(=O)N2N=Cc3cc(C)ccc3B2O)c(Cl)c1,25,16,1,6.25,1.25,1.25,25,0.5
Cc1ccc(S(=O)(=O)N2N=Cc3c(F)cccc3B2O)cc1,> 50,5,8,25,3.12,25,> 50,2
Cc1ccc(S(=O)(=O)N2N=Cc3c(Br)cccc3B2O)cc1,–,> 100,–,> 50,–,–,> 50,–
CN(C)S(=O)(=O)N1N=Cc2ccccc2B1O,> 50,57,> 8,50,50,12.5,> 50,> 8
Cc1ccc(S(=O)(=O)N2N=Cc3cc(N)ccc3B2O)cc1,> 50,> 300,–,> 50,50,50,> 50,–
Cc1ccc(S(=O)(=O)N2N=Cc3ccc(N(C)C)cc3B2O)cc1,–,100,–,> 50,–,–,> 50,–
Cc1ccc(S(=O)(=O)N2N=Cc3c(Cl)cccc3B2O)cc1,–,~100,–,> 50,–,–,> 50,–
Cc1ccc(S(=O)(=O)N2N=Cc3scc(Br)c3B2O)cc1,> 50,> 300,–,> 50,50,> 50,> 50,–
Cc1ccc2c(c1)C=NN(S(=O)(=O)c1ccc(N)cc1)B2O,25,5,8,3.12,0.39,1.56,6.25,2
CCCS(=O)(=O)N1N=Cc2cc(C)ccc2B1O,10,73,2,2.5,1.56,1.25,6.25,2
Cc1ccc(S(=O)(=O)N2N=Cc3cc(N(C)C)ccc3B2O)cc1,–,> 300,–,> 50,–,–,> 50,–
CC(=O)Nc1ccc2c(c1)B(O)N(S(=O)(=O)c1ccc(C)cc1)N=C2,–,> 300,–,> 50,–,–,> 50,–
Cc1cc2c(s1)B(O)N(S(=O)(=O)CC(C)C)N=C2,6.25,5,1,1.56,1.56,0.78,6.25,1
Cc1ccc(S(=O)(=O)N2N=Cc3cc4c(cc3B2O)-c2ccccc2C4)cc1,> 50,> 600,8,> 50,50,> 50,> 50,2
